Each compound was assayed against T1, Prostaglandin G/H synthase 1 (Ovis aries, UniProt P05979) (assay: Inhibition of ovine COX1 using arachidonic acid as substrate incubated for 1 min prior to substrate addition measured for 25 secs by TMPD-based chromogenic assay).
T1 sequence (P05979 whole entry): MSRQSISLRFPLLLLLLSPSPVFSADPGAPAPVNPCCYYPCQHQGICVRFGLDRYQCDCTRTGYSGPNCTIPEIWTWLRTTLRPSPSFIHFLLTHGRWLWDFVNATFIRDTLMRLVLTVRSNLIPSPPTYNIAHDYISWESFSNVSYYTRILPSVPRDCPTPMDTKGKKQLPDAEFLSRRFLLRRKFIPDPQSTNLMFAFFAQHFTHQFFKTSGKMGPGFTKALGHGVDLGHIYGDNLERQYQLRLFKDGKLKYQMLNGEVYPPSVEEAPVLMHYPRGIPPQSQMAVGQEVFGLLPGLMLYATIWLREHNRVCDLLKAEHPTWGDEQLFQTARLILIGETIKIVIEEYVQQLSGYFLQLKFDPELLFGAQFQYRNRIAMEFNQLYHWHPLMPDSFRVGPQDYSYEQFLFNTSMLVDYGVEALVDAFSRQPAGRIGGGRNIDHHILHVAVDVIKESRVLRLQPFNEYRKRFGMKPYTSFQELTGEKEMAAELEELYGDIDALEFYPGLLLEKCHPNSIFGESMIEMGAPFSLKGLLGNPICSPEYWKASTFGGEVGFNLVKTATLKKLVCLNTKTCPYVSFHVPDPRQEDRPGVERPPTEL
Procedure, shortened: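 COX-1 purified from ram seminal vesicles by chromatography. Reaction in Tris HCl buffer (100 mM, pH 8.0) with hematin, EDTA (3 mM) and enzyme, preincubated with test compound at 25 °C for 1 min. Started with arachidonic acid plus TMPD. Nonenzymatic oxidation subtracted before calculating percent inhibition.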

Going from CC(Oc1cc(=O)oc2ccccc12)C(=O)Nc1ccc(N2CCOCC2=O)cc1 (racemic) to COc1ccc(NC(=O)C(C)Oc2cc(=O)oc3ccccc23)cc1 (racemic), the IC50 falls from 4.6 µM to 2.26 µM (2-fold).

Compared with CC(Oc1cc(=O)oc2ccccc12)C(=O)Nc1cccc2c(=O)[nH]ccc12 (racemic), Cc1c(Cl)cccc1NC(=O)C(C)Oc1cc(=O)oc2ccccc12 (racemic) is 1.5-fold higher in IC50: 2.98 µM for the first, 4.61 µM for the second. The first is the more potent here.

Compared with CC(Oc1cc(=O)oc2ccccc12)C(=O)Nc1ccc(C(F)(F)F)cc1C#N (racemic), CC(Oc1cc(=O)oc2ccccc12)C(=O)Nc1ccc(F)cc1F (racemic) is 5.9-fold lower in IC50: 9.6 µM for the first, 1.64 µM for the second.

Compared with CC(Oc1cc(=O)oc2ccccc12)C(=O)N1CCOCC1 (racemic), CC(Oc1cc(=O)oc2ccccc12)C(=O)N1CCCC1 (racemic) is 2.7-fold higher in IC50: 5.03 µM for the first, 13.7 µM for the second. The first is the more potent here.

Compared with CC(Oc1cc(=O)oc2ccccc12)C(=O)Nc1ccncc1 (racemic), CC(Oc1cc(=O)oc2ccccc12)C(=O)NC12CC3CC(C)(CC(C)(C3)C1)C2 (mixture of isomers) is 2.9-fold lower in IC50: 9.64 µM for the first, 3.33 µM for the second.

Source: ChEMBL document CHEMBL2157877, “Synthesis and pharmacological evaluation of N-substituted 2-(2-oxo-2H-chromen-4-yloxy)propanamide as cyclooxygenase inhibitors” (Bioorg Med Chem Lett, 2012)
